Results taken from ChEMBL document CHEMBL1157094, “Study on the constituents of Mexican propolis and their cytotoxic activity against PANC-1 human pancreatic cancer cells” (J Nat Prod, 2010).
Active and inactive are the calls of the source. No cut-off for these calls is given here.

Key:
PANC-1 [1] = assay: Cytotoxicity against human PANC1 cells in nutrient-deprived condition assessed as preferential cell death after 24 hrs by WST-8 assay
PANC-1 [2] = assay: Induction of apoptosis in human PANC1 cells in nutrient-deprived condition assessed as nuclear fragmentation at 12.5 uM after 24 hrs by phase-contrast microscopy; assay type: functional, cell-based
Method in brief: (§1)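 PANC-1 cells were seeded at 2 × 10^4 per well and grown 24 h in DMEM at 37 °C under 5% CO2/95% air. They were then washed with PBS and switched to nutrient-deprived medium (NDM) containing test compound. After 24 h exposure at 12.5 µM, morphology was photographed under a phase-contrast microscope at 200× magnification.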

[3] = Cytotoxicity against human TIG3 cells after 24 hrs by WST-8 assay; settings: tig-3, 24 h
PANC-1 [4] = assay: Induction of apoptosis in human PANC1 cells in nutrient-deprived condition assessed as nuclear condensation at 12.5 uM after 24 hrs by phase-contrast microscopy; assay type: functional, cell-based
Method in brief: as §1

PANC-1 [5] = assay: Induction of apoptosis in human PANC1 cells in nutrient-deprived condition assessed as membrane bleb formation at 12.5 uM after 24 hrs by phase-contrast microscopy; assay type: functional, cell-based
Method in brief: as §1

Structure (SMILES)	PC50 (PANC-1 [1]) [µM]	other results
COc1cc(O)cc2c1C(=O)[C@H](O)[C@@H](c1ccccc1)O2	>100	
COc1ccc(/C=C/C(=O)OCc2ccccc2)cc1OC	58.8	
O=C1C[C@@H](c2ccccc2)Oc2cc(O)cc(O)c21 [PINOCEMBRIN]	46.5	
CCC(C)C(=O)O[C@H]1C(=O)c2c(O)cc(OC)cc2O[C@@H]1c1ccccc1 (stereo not given in full)	44.8	
CCC(=O)O[C@H]1C(=O)c2c(O)cc(O)cc2O[C@@H]1c1ccccc1	18.2	
O=C(/C=C/c1ccccc1)OC/C=C/c1ccccc1	>100	
CC(C)C(=O)O[C@H]1C(=O)c2c(O)cc(O)cc2O[C@@H]1c1ccccc1	19.8	
CC(=O)OC(COC(=O)/C=C/c1ccc(O)cc1)COC(=O)/C=C/c1ccc(O)cc1	38.8	
COc1cc(/C=C/C(=O)O)ccc1O [FERULATE]	66.6	
COc1cc(/C=C/C(=O)OCC(COC(=O)/C=C/c2ccc(O)c(OC)c2)OC(C)=O)ccc1O	25.8	
O=C(/C=C/c1ccc(O)cc1)OCc1ccccc1	23.8	
C=C[C@H](c1ccc(O)c(OC)c1)c1c(O)cc(O)c2c(=O)c(O)c(-c3ccccc3)oc12	4.6	Activity (PANC-1 [2]): Active; Activity [3]: Non-toxic; Activity (PANC-1 [4]): Active; Activity (PANC-1 [5]): Active
COc1cc(O)c2c(c1)O[C@H](c1ccccc1)CC2=O [PINOSTROBIN]	>100	
O=c1cc(-c2ccc(O)cc2)oc2cc(O)cc(O)c12 [APIGENIN]	89.5	
O=C(OC/C=C/c1ccccc1)c1ccccc1	>100	
O=c1cc(-c2ccccc2)oc2cc(O)cc(O)c12 [CHRYSIN]	88.7	
CC(=O)OCC(O)COC(=O)/C=C/c1ccc(O)cc1 (stereo not given)	>100	
O=C(O)c1ccccc1 [BENZOIC ACID]	>100	
O=C(O)/C=C/c1ccccc1 [CINNAMIC ACID]	>100	
COc1ccc(/C=C/C(=O)OC/C=C/c2ccccc2)cc1OC	98.9	
O=C(O)/C=C/c1ccc(O)cc1 [COUMARIC ACID]	77	

Structure (SMILES)	PC50 (PANC-1 [1]) [µM]	other results
COc1cc(/C=C/C(=O)OCc2ccccc2)ccc1O [BENZYL FERULATE]	17	
COc1ccc(/C=C/C(=O)O)cc1OC [O,O'-DIMETHYLCAFFEIC ACID]	>100	
O=C(/C=C/c1ccccc1)OCc1ccccc1 [BENZYL CINNAMATE]	>100	
COc1cc(O)c2c(c1)O[C@H](c1ccccc1)[C@@H](OC(C)=O)C2=O	75.3	
COc1c(-c2ccc(O)cc2)oc2cc(O)ccc2c1=O	>100	
COc1cc(/C=C/C(=O)OCC(COC(=O)/C=C/c2ccc(O)cc2)OC(C)=O)ccc1O (stereo not given)	32.7	
COc1cc(O)c2c(=O)c(O)c(-c3ccccc3)oc2c1 [IZALPININ]	>100	
O=C(O)/C=C/C=C/c1ccccc1 [JUAREZIC ACID]	>100	
CC(=O)O[C@H]1C(=O)c2c(O)cc(O)cc2O[C@@H]1c1ccccc1	36.6	
C=C[C@H](c1ccc(O)c(OC)c1)c1c(O)cc(O)c2c(=O)cc(-c3ccccc3)oc12	12.7	
COc1cc(C=O)ccc1O [VANILLIN]	>100	
COc1cc(-c2oc3cc(O)cc(O)c3c(=O)c2OC)ccc1O [3,3'-O-DIMETHYLQUERCETIN]	59.8	
COc1cc(O)c2c(=O)cc(-c3ccccc3)oc2c1 [TECHTOCHRYSIN]	>100	
COc1ccc(/C=C/C(=O)OC/C=C/c2ccccc2)cc1O	31.7	
COc1cc(O)c2c(c1)O[C@H](c1ccccc1)[C@@H](O)C2=O	74.2	
CC(=O)OC(COC(=O)/C=C/c1ccc(O)cc1)COC(=O)/C=C/c1ccc(O)c(O)c1 (stereo not given)	17.4	
O=C1C[C@@H](c2ccc(O)cc2)Oc2cc(O)cc(O)c21 [NARINGENIN]	>100	
O=C(/C=C/c1ccc(O)cc1)OC/C=C/c1ccccc1	38.2	
CC(C)CC(=O)O[C@H]1C(=O)c2c(O)cc(O)cc2O[C@@H]1c1ccccc1	17.5	
O=c1c(O)c(-c2ccccc2)oc2cc(O)cc(O)c12 [GALANGIN]	22.1	
